The source made the active and inactive calls. The calls are words filed in the database; no cut-off is given here.

Series [1] concerns the target T1, Histamine H4 receptor (Homo sapiens, UniProt Q9H3N8). The experiment in a line: Displacement of [3H]histamine from human recombinant histamine H4 receptor expressed in SK-N-MC cells after 45 mins by competition binding analysis. The class given is cell-based.
Series [2] has as its target T1, Histamine H4 receptor. Description: Agonist activity at human H4 receptor. The following applies: read-out: EC50.
Series [3] concerns the target T1, Histamine H4 receptor. The experiment in a line: Antagonist activity at human histamine H4 receptor expressed in SK-N-MC cells assessed as reduction of histamine-induced inhibition of cAMP-mediated beta-galactosidase reporter gene activity treated 10 mins prior to histamine challenge by microplate reader analysis. The class given is functional, cell-based. Particulars: read-out: pA2 (converted).

In series [4] the target is T2, Histamine H4 receptor (Mus musculus, UniProt Q91ZY2).
T2 sequence (Q91ZY2 whole entry): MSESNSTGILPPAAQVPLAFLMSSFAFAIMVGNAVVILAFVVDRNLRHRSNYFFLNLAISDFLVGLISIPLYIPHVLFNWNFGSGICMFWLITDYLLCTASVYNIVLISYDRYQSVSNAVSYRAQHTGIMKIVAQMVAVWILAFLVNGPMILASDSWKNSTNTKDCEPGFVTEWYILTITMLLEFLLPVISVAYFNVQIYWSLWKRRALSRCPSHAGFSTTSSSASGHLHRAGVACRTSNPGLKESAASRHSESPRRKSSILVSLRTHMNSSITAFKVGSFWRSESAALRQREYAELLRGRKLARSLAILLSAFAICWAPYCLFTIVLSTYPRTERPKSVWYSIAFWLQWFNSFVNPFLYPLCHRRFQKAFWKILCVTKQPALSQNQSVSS
The experiment in a line: Displacement of [3H]histamine from mouse histamine H4 receptor expressed in SK-N-MC cells after 45 mins by competition binding analysis. It is filed as cell-based. The procedure, abridged: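 Transfected cells expressing the H4 receptor, competition against [3H]histamine. Ki is the geometric mean of at least three independent determinations (each in triplicate), calculated by the Cheng–Prusoff equation.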

Series [5] concerns the target T2, Histamine H4 receptor. The experiment in a line: Antagonist activity at mouse histamine H4 receptor expressed in SK-N-MC cells assessed as reduction of histamine-induced inhibition of cAMP-mediated beta-galactosidase reporter gene activity treated 10 mins prior to histamine challenge by microplate reader analysis. The class given is functional, cell-based. Particulars: read-out: pA2 (converted).

Another series deals with Histamine H3 receptor (Homo sapiens, UniProt Q9Y5N1). Description: Displacement of [3H]N-alpha-methylhistamine from human recombinant histamine H3 receptor expressed in SK-N-MC cells after 45 mins by competition binding analysis. It is filed as cell-based.
A short description of series [6]: Half life in human microsomes. The class given is ADME, Microsome.
Series [7] in a line: Half life in rat microsomes. The class given is ADME, Microsome.
Series [8] deals with Voltage-gated inwardly rectifying potassium channel KCNH2 (Homo sapiens, UniProt Q12809). Description: Inhibition of human ERG channel transfected in HEK293 cells assessed as reduction in delayed rectifier current by patch clamp assay. The class given is cell-based. The procedure, abridged: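 The delayed rectifier current (IKr) was recorded in hERG-transfected HEK293 cells with the compound at 3 μM.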

The nature of series [9]: Permeability from apical to basolateral side in human Caco cells. The class given is ADME, cell-based. The following applies: Caco-2, read-out: permeability.
A short description of series [10]: Permeability from basolateral to apical side in human Caco cells. Particulars: Caco-2, read-out: permeability. It is filed as ADME, cell-based.
Series [11] is described as follows: Fraction unbound in human plasma. It is filed as ADME, cell-free.
Series [12] in a line: Half life in rat at 2 mg/kg, iv. It is filed as ADME, organism-based. The arrangement: dose 2 mg/kg, route intravenous. The following applies: in vivo.
A short description of series [13]: AUC in rat at 2 mg/kg, iv. It is filed as ADME, organism-based. More on the design: dose 2 mg/kg, route intravenous. Particulars: plasma.
Series [14] in a line: Clearance in rat at 2 mg/kg, iv. The class given is ADME, organism-based. The arrangement: dose 2 mg/kg, route intravenous. Particulars: in vivo.
Series [15] can be described thus: Volume of distribution at steady state in rat at 2 mg/kg, iv. The class given is ADME, organism-based. More on the design: dose 2 mg/kg, route intravenous. The following applies: in vivo, read-out: Vdss.
The nature of series [16]: Oral bioavailability in rat at 10 mg/kg. The class given is ADME, organism-based. Particulars: in vivo.
The nature of series [17]: Half life in rat at 10 mg/kg, po. It is filed as ADME, organism-based. The arrangement: dose 10 mg/kg, route oral. Particulars: in vivo.
Series [18] in a line: Cmax in rat at 10 mg/kg, po. The class given is ADME, organism-based. More on the design: dose 10 mg/kg, route oral. Particulars: in vivo.
A further series concerns Mus musculus. Description: Antiinflammatory activity in po dosed Balb/c mouse assessed as inhibition of LPS-induced TNF-alpha release at plasma concentration of 62.5 nM administered 30 mins prior to LPS challenge measured after 2 hrs by ELISA. It is filed as functional, organism-based.

T1 sequence (Q9H3N8 whole entry): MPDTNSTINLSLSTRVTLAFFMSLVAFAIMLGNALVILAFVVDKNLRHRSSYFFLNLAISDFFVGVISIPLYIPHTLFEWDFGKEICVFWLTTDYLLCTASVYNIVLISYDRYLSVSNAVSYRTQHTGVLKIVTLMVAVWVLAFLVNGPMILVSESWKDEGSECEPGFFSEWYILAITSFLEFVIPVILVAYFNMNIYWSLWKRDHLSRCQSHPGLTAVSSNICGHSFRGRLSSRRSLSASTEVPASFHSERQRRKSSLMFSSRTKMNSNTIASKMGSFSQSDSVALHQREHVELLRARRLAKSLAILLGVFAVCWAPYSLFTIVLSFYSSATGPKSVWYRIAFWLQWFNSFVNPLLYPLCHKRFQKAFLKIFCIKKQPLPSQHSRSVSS
Histamine H3 receptor, sequence (Q9Y5N1 whole entry): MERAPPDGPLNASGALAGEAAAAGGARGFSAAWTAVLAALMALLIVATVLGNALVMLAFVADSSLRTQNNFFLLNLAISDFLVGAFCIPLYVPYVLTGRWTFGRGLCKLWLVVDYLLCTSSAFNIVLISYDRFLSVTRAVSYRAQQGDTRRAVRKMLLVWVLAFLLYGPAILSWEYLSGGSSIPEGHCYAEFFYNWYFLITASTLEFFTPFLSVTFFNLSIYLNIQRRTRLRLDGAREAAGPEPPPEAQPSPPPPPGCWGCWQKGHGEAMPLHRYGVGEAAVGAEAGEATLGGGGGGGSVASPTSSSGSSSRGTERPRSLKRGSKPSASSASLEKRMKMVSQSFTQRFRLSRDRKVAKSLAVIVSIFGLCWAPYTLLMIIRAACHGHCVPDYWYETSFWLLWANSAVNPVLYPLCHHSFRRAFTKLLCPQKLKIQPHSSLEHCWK
Voltage-gated inwardly rectifying potassium channel KCNH2, sequence (Q12809 whole entry): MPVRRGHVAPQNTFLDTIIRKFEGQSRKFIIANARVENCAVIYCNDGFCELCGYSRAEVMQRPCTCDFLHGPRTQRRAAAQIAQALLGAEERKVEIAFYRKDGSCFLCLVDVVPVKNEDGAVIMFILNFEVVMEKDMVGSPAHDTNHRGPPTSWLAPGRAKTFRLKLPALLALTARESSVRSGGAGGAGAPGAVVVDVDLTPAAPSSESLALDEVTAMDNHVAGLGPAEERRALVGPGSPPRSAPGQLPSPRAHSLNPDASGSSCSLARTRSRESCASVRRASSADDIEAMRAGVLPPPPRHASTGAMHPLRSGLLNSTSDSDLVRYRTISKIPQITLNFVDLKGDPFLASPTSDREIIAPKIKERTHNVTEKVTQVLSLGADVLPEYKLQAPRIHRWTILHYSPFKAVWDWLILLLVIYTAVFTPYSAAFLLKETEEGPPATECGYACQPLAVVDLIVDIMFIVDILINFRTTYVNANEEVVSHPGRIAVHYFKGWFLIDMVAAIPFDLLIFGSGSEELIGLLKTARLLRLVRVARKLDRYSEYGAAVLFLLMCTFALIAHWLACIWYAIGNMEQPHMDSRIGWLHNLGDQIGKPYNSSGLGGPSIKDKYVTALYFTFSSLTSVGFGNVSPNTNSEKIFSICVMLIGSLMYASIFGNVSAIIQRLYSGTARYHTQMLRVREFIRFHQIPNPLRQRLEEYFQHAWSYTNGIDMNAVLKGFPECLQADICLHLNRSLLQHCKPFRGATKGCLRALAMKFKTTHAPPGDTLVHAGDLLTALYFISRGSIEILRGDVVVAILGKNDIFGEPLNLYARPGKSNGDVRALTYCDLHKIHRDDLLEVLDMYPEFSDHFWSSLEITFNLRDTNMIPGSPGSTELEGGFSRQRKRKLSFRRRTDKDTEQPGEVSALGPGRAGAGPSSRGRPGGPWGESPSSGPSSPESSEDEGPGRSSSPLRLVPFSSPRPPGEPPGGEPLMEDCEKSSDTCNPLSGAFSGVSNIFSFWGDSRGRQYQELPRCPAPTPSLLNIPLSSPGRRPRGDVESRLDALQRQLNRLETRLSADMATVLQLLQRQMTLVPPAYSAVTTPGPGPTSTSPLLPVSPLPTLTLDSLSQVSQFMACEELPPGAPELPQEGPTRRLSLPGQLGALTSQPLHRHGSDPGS

As to `Nc1nc(C2CCCC2)cc(N2C[C@H]3NCCO[C@@H]3C2)n1` (racemic), the Ki on Histamine H4 receptor [1] came out at 56 nM. Also, on Histamine H4 receptor [2], the EC50 is above 10000 nM. For the same compound, the Kb on Histamine H4 receptor [3] is 126 nM.
Taken in the same sequence, the figures for `CN[C@@H]1CCN(c2cc(C3CCCCC3)nc(N)n2)C1` were 2.3 nM, above 10000 nM and below 0.1 nM.
Take `CN[C@@H]1CCN(c2cc(C(C)C)nc(N)n2)C1`: the EC50 at Histamine H4 receptor [2] is above 10000 nM. Also, at Histamine H4 receptor [3], the Kb is 12.6 nM.
For the compound `Nc1nc(C2CCCC2)cc(N2C[C@H]3CNC[C@H]3C2)n1`, the Ki on Histamine H4 receptor [1] amounted to 328 nM.
For the compound `Nc1nc(C2CCCC2)cc(N2C[C@@H]3NCCO[C@@H]3C2)n1` (relative stereo), the Ki at Histamine H4 receptor [1] stood at 520 nM.
Same read-out and setting: under `CN[C@@H]1CCN(c2cc(C(F)(F)F)nc(N)n2)C1` stands above 10000 nM.
In the case of `CC(C)(C)c1cc(N2CC[C@@H](N)C2)nc(N)n1`, the Ki at Histamine H4 receptor [1] worked out at 9.4 nM. Besides, the EC50 at Histamine H4 receptor [2] is above 10000 nM. Further, the Kb at Histamine H4 receptor [3] was 5.01 nM.
Regarding `Nc1nc(Cc2ccccc2)cc(N2CC[C@@H](N)C2)n1`, the Ki on Histamine H4 receptor [1] was determined as 100 nM.
Take `CCc1cc(N2CC[C@@H](NC)C2)nc(N)n1`: the EC50 on Histamine H4 receptor [2] is above 10000 nM. The figures for the Kb on Histamine H4 receptor [3] and on Histamine H4 receptor [5] were 10 nM and 50.1 nM, respectively. Also, the Ki amounted to 62 nM on Histamine H4 receptor [4] and 670 nM at Histamine H3 receptor. For the same compound, the half-life is above 2 h in series [6], 1.05 h in [7], 5.3 h in series [12] and 9.7 h in series [17]. Further, in series [8], the INH is above 10 µM. In series [9], the Papp A→B came to 54 ×10⁻⁶ cm/s. Besides, the Papp B→A in [10] came to 14 ×10⁻⁶ cm/s. The compound also showed a fraction unbound in series [11] of 0.26. Further, in series [13], the AUC was found to be 11 µM·h. Besides, the clearance in [14] came to 5 mL/min/kg. In series [15], the Vd is 6.3 L/kg. This compound also showed a bioavailability in series [16] of 50%. This compound returned a Cmax in [18] of 1500 nM. Also, the inhibition entry in the series with Mus musculus was “Active”.
Take `CN[C@H]1CCN(c2cc(C3CCCC3)nc(N)n2)C1`: the Ki at Histamine H4 receptor [1] was determined as 25 nM. Further, on Histamine H4 receptor [2], the EC50 was above 10000 nM.
In the case of `CN1CCN(C(=O)c2nc3c([nH]2)CCCC3)CC1`, the Ki at Histamine H4 receptor [1] was 39 nM.
Consider `Nc1nc(C2CCCC2)cc(N2CCC3(CCCN3)C2)n1` (centres undefined), for which, on Histamine H4 receptor [1], the Ki was 11.2 nM. Moreover, on Histamine H4 receptor [2], the concentration giving a half-maximal response (EC50) is above 10000 nM. In addition, the Kb at Histamine H4 receptor [3] is 2.51 nM.
As to `CN[C@@H]1CCN(c2cc(C3CCC3)nc(N)n2)C1`, the Ki at Histamine H4 receptor [1] was found to be 2.4 nM. Also, the EC50 at Histamine H4 receptor [2] was above 10000 nM. In addition, the Kb at Histamine H4 receptor [3] was 0.398 nM.
Regarding `CN[C@@H]1CCN(c2nc(N)nc3c2CCCC3)C1`, the EC50 on Histamine H4 receptor [2] is above 10000 nM. Further, on Histamine H4 receptor [3], the Kb is 25.1 nM.
With `CN[C@@H]1CCN(c2nc(N)nc3c2oc2ncc(Cl)cc23)C1`, the Ki on Histamine H4 receptor [1] turned out to be 9 nM.
As for `Nc1nc(C2CCCC2)cc(N2C[C@H]3CCN[C@H]3C2)n1`, the Ki at Histamine H4 receptor [1] is 2.9 nM. Further, the EC50 at Histamine H4 receptor [2] is above 10000 nM. At Histamine H4 receptor [3], the Kb is 0.1 nM.

The record behind these values is ChEMBL document CHEMBL3232922, “Discovery and SAR of 6-alkyl-2,4-diaminopyrimidines as histamine H₄ receptor antagonists” (J Med Chem, 2014).
